Laboratory results: ChEMBL document CHEMBL4699522, “Androsamide, a Cyclic Tetrapeptide from a Marine Nocardiopsis sp., Suppresses Motility of Colorectal Cancer Cells” (J Nat Prod, 2020)
Activity calls are given as the source filed them. Non-standard residues stand in square brackets, D forms with d. Residues, ends and D or L forms follow the SMILES beside them. NMeTrp(4-OMe) = CN[C@@H](Cc1c[nH]c2cccc(OC)c12)C(=O)O; NMeM = CN[C@@H](CCSC)C(=O)O

Key:
[1] = system: Caco-2; test: Inhibition of epithelial-mesenchymal transition in human Caco-2 cells assessed as decrease in Slug mRNA expression at 0.65 to 1.3 uM after 24 hrs by qRT-PCR analysis; format: functional, cell-based; conditions: dose microM 0.65-1.3, time 24.0 hrs
In short: (§1)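 Caco2 treated 24 h at 0.65 or 1.3 μM. Total RNA isolated, and 1 μg reverse-transcribed. Quantified by SYBR green real-time PCR. Fold change derived from cycle-threshold values, normalized to GAPDH, and compared with DMSO-treated cells. Means ± SEM, n = 3.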

[2] = system: Caco-2; test: Inhibition of cell migration in human Caco-2 cells after 6 hrs by K1-Fluo RT fluorescence confocal microscope based transwell assay; format: functional; conditions: dose microM 0.15-1.3, time 6.0 hrs
In short: (§2)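 Migration through uncoated Boyden chambers. (2.0-2.5) × 10^5 Caco2 cells seeded in medium with 0.2% BSA. The lower chamber holds 0.2% BSA medium plus 10 μg/mL fibronectin as chemoattractant. Treated at 0.15, 0.65 or 1.3 μM for 6 h at 37 °C. Migrated cells fixed, Diff-Quick stained and counted in five random fields by confocal microscopy. Expressed relative to DMSO control; triplicate.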

[3] = system: HCT-116; test: Cytotoxicity against human HCT-116 cells assessed as reduction in cell viability after 48 hrs by MTT assay; format: functional, cell-based
In short: (§3)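 MTT read-out. Cells seeded at (2-3) × 10^3/well, incubated 12 h, then exposed to 3.125–100 μM for 48 h, with MTT added for the final 4 h. Absorbance read at 540 nm. Viability is normalized to DMSO-treated cells. IC50 computed by statistical software. Means ± SEM, n = 3. AGS cells were grown in RPMI, Caco2 and HCT116 in DMEM, all with 10% FBS, at 37 °C and 5% CO2.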

[4] = system: AGS; test: Cytotoxicity against human AGS cells assessed as reduction in cell viability after 48 hrs by MTT assay; format: functional, cell-based; in short: as §3
[5] = system: Caco-2; test: Inhibition of epithelial-mesenchymal transition in human Caco-2 cells assessed as decrease in N-cadherin protein expression at 0.65 to 1.3 uM after 24 hrs by Western blot analysis; format: functional, cell-based; conditions: dose microM 0.65-1.3, time 24.0 hrs
In short: (§4)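 2 × 10^5 Caco2 cells per well treated 24 h at nontoxic concentrations. Lysates separated by SDS-PAGE and probed with primary antibodies, then HRP-conjugated secondaries. Luminescence band densities normalized to α-tubulin and compared with DMSO-treated cells. Means ± SEM, n = 3.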

[6] = system: Caco-2; test: Inhibition of epithelial-mesenchymal transition in human Caco-2 cells assessed as increase in E-cadherin mRNA expression after 24 hrs by qRT-PCR analysis; format: functional, cell-based; conditions: dose microM 0.65-1.3, time 24.0 hrs; in short: as §1
[7] = system: Caco-2; test: Inhibition of epithelial-mesenchymal transition in human Caco-2 cells assessed as decrease in ZEB2 mRNA expression at 0.65 to 1.3 uM after 24 hrs by qRT-PCR analysis; format: functional, cell-based; conditions: dose microM 0.65-1.3, time 24.0 hrs; in short: as §1
[8] = system: Caco-2; test: Inhibition of cell migration in human Caco-2 cells at 1.3 uM after 6 hrs by K1-Fluo RT fluorescence confocal microscope based transwell assay relative to control; format: functional; in short: as §2
[9] = system: Caco-2; test: Inhibition of epithelial-mesenchymal transition in human Caco-2 cells assessed as increase in E-cadherin protein expression at 0.65 to 1.3 uM after 24 hrs by Western blot analysis; format: functional, cell-based; conditions: dose microM 0.65-1.3, time 24.0 hrs; in short: as §4
[10] = system: Caco-2; test: Inhibition of cell motility in human Caco-2 cells assessed as reduction in CAPN1 mRNA expression at 0.65 to 1.3 uM by RT2 Profiler PCR Array; format: functional, cell-based; conditions: dose microM 0.65-1.3
[11] = system: Caco-2; test: Induction of apoptosis in human Caco-2 cells at 13 to 16 uM after 6 hrs by annexin V-FITC/propidium iodide staining based flow cytometric analysis; format: functional, cell-based; conditions: dose microM 13-16, time 6.0 hrs
[12] = system: Caco-2; test: Inhibition of cell motility in human Caco-2 cells assessed as reduction in RAC2 mRNA expression at 0.65 to 1.3 uM by RT2 Profiler PCR Array; format: functional, cell-based; conditions: dose microM 0.65-1.3
[13] = system: Caco-2; test: Inhibition of cell migration in human Caco-2 cells at 1.3 uM after 24 hrs by fluorescence microscope based Boyden-Chamber cell migration assay relative to control; format: functional
In short: (§5)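 Boyden chambers coated with 1% gelatin. Caco2 seeded at 2.5 × 10^6 cells/mL in 0.2% BSA medium; the lower chamber has 0.2% BSA medium with 10 μg/mL fibronectin. Exposed to 0.15, 0.65 or 1.3 μM for 24 h at 37 °C. Invaded cells fixed, Diff-Quick stained and counted in five random fields by fluorescence microscopy. Expressed relative to DMSO control; three replicates.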

[14] = system: Caco-2; test: Inhibition of epithelial-mesenchymal transition in human Caco-2 cells assessed as decrease in Snail mRNA expression at 0.65 to 1.3 uM after 24 hrs by qRT-PCR analysis; format: functional, cell-based; conditions: dose microM 0.65-1.3, time 24.0 hrs; in short: as §1
[15] = system: Caco-2; test: Inhibition of epithelial-mesenchymal transition in human Caco-2 cells assessed as decrease in Twist mRNA expression at 0.65 to 1.3 uM after 24 hrs by qRT-PCR analysis; format: functional, cell-based; conditions: dose microM 0.65-1.3, time 24.0 hrs; in short: as §1
[16] = system: Caco-2; test: Inhibition of epithelial-mesenchymal transition in human Caco-2 cells assessed as decrease in vimentin mRNA expression after 24 hrs by qRT-PCR analysis; format: functional, cell-based; conditions: dose microM 0.65-1.3, time 24.0 hrs; in short: as §1
[17] = system: Caco-2; test: Inhibition of epithelial-mesenchymal transition in human Caco-2 cells assessed as decrease in Twist protein expression at 0.65 to 1.3 uM after 24 hrs by Western blot analysis; format: functional, cell-based; conditions: dose microM 0.65-1.3, time 24.0 hrs; in short: as §4
[18] = system: Caco-2; test: Inhibition of epithelial-mesenchymal transition in human Caco-2 cells assessed as decrease in N-cadherin mRNA expression after 24 hrs by qRT-PCR analysis; format: functional, cell-based; conditions: dose microM 0.65-1.3, time 24.0 hrs; in short: as §1
[19] = system: Caco-2; test: Inhibition of cell migration in human Caco-2 cells after 24 hrs by fluorescence microscope based Boyden-Chamber cell migration assay; format: functional; conditions: dose microM 0.15-1.3, time 24.0 hrs; in short: as §5
[20] = system: Caco-2; test: Cytotoxicity against human Caco-2 cells assessed as reduction in cell viability after 48 hrs by MTT assay; format: functional, cell-based; in short: as §3
[21] = system: HCT-116; test: Induction of apoptosis in human HCT-116 cells at 21 to 26 uM after 6 hrs by annexin V-FITC/propidium iodide staining based flow cytometric analysis; format: functional, cell-based; conditions: dose microM 21-26, time 6.0 hrs
[22] = system: Caco-2; test: Inhibition of epithelial-mesenchymal transition in human Caco-2 cells assessed as decrease in ZEB1 mRNA expression at 0.65 to 1.3 uM after 24 hrs by qRT-PCR analysis; format: functional, cell-based; conditions: dose microM 0.65-1.3, time 24.0 hrs; in short: as §1
[23] = system: Caco-2; test: Inhibition of epithelial-mesenchymal transition in human Caco-2 cells assessed as decrease in Snail protein expression at 0.65 to 1.3 uM after 24 hrs by Western blot analysis; format: functional, cell-based; conditions: dose microM 0.65-1.3, time 24.0 hrs; in short: as §4

## CC[C@H](C)[C@@H]1NC(=O)[C@H]([C@@H](C)O)NC(=O)[C@H](Cc2c[nH]c3cccc(OC)c23)N(C)C(=O)[C@H](CCSC)N(C)C1=O (cyclo(I[NMeM][NMeTrp(4-OMe)]T))
[1]
  inhibition: Active
[2]
  inhibition: Dose-dependent effect
[3]
  Activity: Dose-dependent effect
[3]; HCT-116, 48 h
  IC50: 21 µM
[4]
  Activity: Dose-dependent effect
  IC50: 18 µM
[5]
  inhibition: Active
[6]
  inhibition: Dose-dependent effect
[7]
  inhibition: Active
[8]
  inhibition at 1.3 µM: 50%
[9]
  inhibition: Active
[10]
  inhibition: Active
[11]
  Activity: Active
[12]
  inhibition: Active
[13]
  inhibition at 1.3 µM: 45%
[14]
  inhibition: Active
[15]
  inhibition: Active
[16]
  inhibition: Dose-dependent effect
[17]
  inhibition: Active
[18]
  inhibition: Dose-dependent effect
[19]
  inhibition: Dose-dependent effect
[20]
  Activity: Dose-dependent effect
[20]; Caco-2, 48 h
  IC50: 13 µM
[21]
  Activity: Active
[22]
  inhibition: Active
[23]
  inhibition: Active
